Laboratory results published in ChEMBL document CHEMBL2151001, “Indiacens A and B: prenyl indoles from the myxobacterium Sandaracinus amylolyticus” (2012).
In brackets after ≈: the same amount, converted by molar mass.

Legend:
Type in all cases: functional
Mucor hiemalis = test: Antimicrobial activity against Mucor hiemalis by serial dilution method
How it was run: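 Fungal MIC by serial dilution in 96-well plates. Organism cultivated in MYC medium (1.0% phytone peptone, 1.0% glucose, 1.19% HEPES, pH 7.0) at 30 °C, 160 rpm.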

[1] = Antimicrobial activity against Arthrobacter rubellus by serial dilution method
How it was run: (§1)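 MIC by serial dilution in 96-well plates. Test bacteria grown in EBS medium (0.5% peptone, 0.5% glucose, 0.1% meat extract, 0.1% yeast extract, 50 mM HEPES, pH 7.0) at 30 °C with shaking at 160 rpm.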

Pimelobacter simplex = test: Antimicrobial activity against Nocardioides simplex by serial dilution method; how it was run: as §1
Mycobacterium lacticola = test: Antimicrobial activity against Mycobacterium lacticola by serial dilution method; how it was run: as §1
[2] = test system: Mycolicibacterium diernhoferi; test: Antimicrobial activity against Mycobacterium diernhoferi by serial dilution method; how it was run: as §1
Stutzerimonas stutzeri = test: Antimicrobial activity against Pseudomonas stutzeri by serial dilution method; how it was run: as §1
[3] = test system: Chromobacterium violaceum; test: Antimicrobial activity against Chromobacterium violaceum by serial dilution method; how it was run: as §1
Escherichia coli = test: Antimicrobial activity against Escherichia coli expressing mutant TOLC by serial dilution method

Row | SMILES | MIC (Mucor hiemalis) | MIC [1] | MIC (Pimelobacter simplex) | MIC (Mycobacterium lacticola) | MIC [2] | MIC (Stutzerimonas stutzeri) | MIC [3] | MIC (Escherichia coli)
1 | C=C(C)/C=C/c1cccc2[nH]cc(C=O)c12 [INDIACEN A] | 16.6 µg/mL (≈ 78.6 µM) | 16.6 µg/mL (≈ 78.6 µM) | 8.3 µg/mL (≈ 39.3 µM) | 16.6 µg/mL (≈ 78.6 µM) | 16.6 µg/mL (≈ 78.6 µM) | > 33 µg/mL | 16.6 µg/mL (≈ 78.6 µM) | 16.6 µg/mL (≈ 78.6 µM)
2 | CC(/C=C/c1cccc2[nH]cc(C=O)c12)=C\Cl [INDIACEN B] | 16.6 µg/mL (≈ 67.6 µM) | 0.8 µg/mL (≈ 3.26 µM) | 3.3 µg/mL (≈ 13.4 µM) | 33 µg/mL (≈ 134 µM) | > 33 µg/mL | 33 µg/mL (≈ 134 µM) | 33 µg/mL (≈ 134 µM) | 33 µg/mL (≈ 134 µM)
